In the library only some 4.5% were active in any assay of this set; here they are far more common.
TAAR1 agonist = human TAAR1 agonism | activation, % at 3 µM | CHO RD-HGA16 TAAR1, Fluo-8 calcium fluorescence; vehicle wells 0%, saturating PEA agonist 100% | AID 624467 | Q96RJ0 | 360,000 compounds, 0.99% hits;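 active = activation above the mean activation of all test compounds in the run plus 3 SD, cut at about 38% in these data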
Target sequence (Q96RJ0 whole entry, looked up): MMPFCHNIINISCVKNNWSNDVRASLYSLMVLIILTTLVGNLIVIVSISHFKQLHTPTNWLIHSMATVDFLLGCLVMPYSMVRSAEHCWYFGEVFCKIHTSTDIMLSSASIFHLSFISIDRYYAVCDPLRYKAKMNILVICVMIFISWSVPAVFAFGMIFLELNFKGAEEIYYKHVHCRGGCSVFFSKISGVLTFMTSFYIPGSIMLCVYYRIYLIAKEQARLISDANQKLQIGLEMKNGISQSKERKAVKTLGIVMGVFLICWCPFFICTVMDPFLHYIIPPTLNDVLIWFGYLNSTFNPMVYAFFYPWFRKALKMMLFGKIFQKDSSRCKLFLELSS
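Test system: RD-HGA16 (CHO) cells co-expressing Gα16 and hTAAR1; dosing: one-point dosing at 3 µM (nominal); timing: 17-24 h seeding, 75 min 37 °C dye, 30 min RT; signal: kinetic Fluo-8 calcium fluorescence; read-out basis: % activation relative to PEA EC100 response; controls: DMSO and PEA EC100; replicates: n 1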
TAAR1 antag = human TAAR1 antagonism. Q96RJ0. CHO RD-HGA16 TAAR1, Fluo-8 calcium fluorescence, antagonist. inhibition, % at 3 µM. 360,000 compounds, 1.5% hits. AID 624466;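 active = inhibition above a per-plate cutoff, the mean inhibition of test compounds on that plate plus 3 SD, cut at about 49% in these data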;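 also: 0% = DMSO plus EC80 beta-PEA response and 100% = DMSO alone without agonist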
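Assay system: CHO-derived RD-HGA16 cells stably expressing human TAAR1 plus Gα16. Timing: 140 s kinetic read after compound, 140 s after agonist. Technique: kinetic Fluo-8 calcium fluorescence measurement. Measure: % inhibition of agonist calcium response.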
GPR7 antagonist = blocks human GPR7 receptor signaling; GPR7-expressing cells, fluorescence antagonist assay; 290,000 compounds, 1.1% hits; inhibition, % at 4.4 µM; in the data active = inhibition above about 16%, passing the limit was not always enough;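 also: cells stimulated with the agonist NPW; 0% = agonist with vehicle and 100% = vehicle without agonist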
CHO parental Ca = signal in parental CHO cells, OX1R antagonist counter-screen | inhibition, % at 5.6 µM | 330,000 compounds, 0.63% hits | parental CHO-K1, ATP-induced calcium, Fluo-8 fluorescence;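 active = inhibition above that plate's mean sample inhibition plus 3 SD, cut at about 26% in these data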;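 also: 0% = ATP-challenged DMSO wells and 100% = DMSO wells without ATP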
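Material: parental CHO cells / Compound: single nominal dose of 5.6 µM per compound / Signal: Fluo-8 fluorescence / Replicates: singlicate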
OX1R antag-1 = blocks the human orexin 1 receptor; 330,000 compounds, 0.43% hits; O43613; CHO/OX1R cells, Fluo-8 calcium fluorescence, orexin A; inhibition, % at 5 µM;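 active = inhibition above its plate's threshold, mean inhibition of all tested compounds on the plate plus 3 SD, cut at about 37% in these data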;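 also: 0% = orexin A challenge wells and 100% = SB-334867-A antagonist wells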
OX1R antag-2 = antagonists of human orexin 1 receptor (OX1R) | O43613 | OX1R-expressing cells, FRET antagonist read-out | inhibition, % at 6.6 µM | 330,000 compounds, 1.8% hits | AID 485270; in the data active = inhibition mostly above about 38%, no sharp cut-off; inactive = mostly below about 40%;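 also: 0% = agonist challenge alone and 100% = reference antagonist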
nonsel antag count = nonselective antagonist in TAAR1 antagonist counter-screen | shares compounds with TAAR1 antag | counterscreen cell line, calcium fluorescence, antagonist mode | inhibition, % at 3 µM | 2,400 compounds, 77% hits; in the data active = inhibition above about 22%;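 also: CHO-Ga16 host cells stimulated with ATP at an EC80 level; 0% = agonist EC80 plus vehicle and 100% = vehicle without agonist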
TAAR1 ant conf = confirmation of human TAAR1 antagonists; shares compounds with TAAR1 antag; TAAR1-expressing cells, fluorescence antagonist read-out; inhibition, % at 3 µM; 2,400 compounds, 40% hits; in the data active = inhibition above about 49%;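 also: CHO-Ga16 host cells challenged with agonist PEA near its EC80; 0% = agonist at EC80 plus vehicle and 100% = vehicle with no agonist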
Ga16 ag counter = nonselective Ga16 agonism, counter-screen. shares compounds with TAAR1 antag. Ga16-expressing cells, calcium fluorescence, agonist counterscreen. activation, % at 3 µM. 2,400 compounds, 18% hits. AID 651953; in the data active = activation above about 12%;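 also: 0% = vehicle wells and 100% = saturating stimulus response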
TAAR1 ag count = activates human TAAR1 in antagonist counter-screen; shares compounds with TAAR1 antag; hTAAR1 cell line, fluorescence activation, agonist mode; activation, % at 3 µM; 2,400 compounds, 2% hits; in the data active = activation above about 37%;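 also: CHO cells stably expressing TAAR1 with calcium dye readout; 0% = DMSO vehicle and 100% = full agonist response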
The depositor's hits bear a star; . = no result given.

SMILES | TAAR1 agonist | TAAR1 antag | GPR7 antagonist | CHO parental Ca | OX1R antag-1 | OX1R antag-2 | nonsel antag count | TAAR1 ant conf | Ga16 ag counter | TAAR1 ag count
COC(=O)CSc1nc2ccc(NC(=O)c3ccccc3C(=O)N3CCOCC3)cc2s1 | 22 | 55* | -6 | -25 | -19 | 25 | 24* | 50* | 9 | 8
COc1ccc(CCC(=O)N2c3ccccc3N=C(c3ccc(C(F)(F)F)cc3)C2C(=O)NC2CCCC2)cc1 (stereo not drawn) | 1 | -56 | . | . | . | . | . | . | . | .
COc1cc(COCC(O)CN2CCN(CCN3C(=O)c4cccc5cccc(c45)C3=O)CC2)cc(OC)c1OC (stereo not drawn) | -1 | -9 | -6 | -11 | -29 | 22 | . | . | . | .
O=C(CCNC(=O)c1ccc([N+](=O)[O-])cc1)Nc1ccc(Cl)c(S(=O)(=O)N2CCOCC2)c1 | 0 | 102* | . | 2 | -8 | 7 | -3 | -12 | 3 | 3
CCOC(=O)C1(C)CCN1C(=O)c1c(F)cccc1F (stereo not drawn) | 1 | -4 | . | . | . | . | . | . | . | .
CCC(NC(=O)c1cc(COc2ccc(OC)cc2Cl)on1)c1ccncc1 (stereo not drawn) | 15 | -10 | 9 | -15 | -12 | 4 | . | . | . | .
CN(CC(=O)Nc1cccc(F)c1)CC(=O)Nc1cccc(S(=O)(=O)N2CCCCCC2)c1 | 20 | 61* | 0 | -8 | -20 | 0 | 21 | 44 | 12* | 15
COc1cccc(Oc2ccc(C(F)(F)F)cc2NC(=O)CCc2nc3ccccc3c(=O)[nH]2)c1 | 0 | 19 | -27 | -16 | -30 | 32 | . | . | . | .
O=C(NC1CCCC1)[C@@H]1CCCN1C(=O)[C@@H](NC(=O)N1CCOCC1)C1CCCCC1 | 2 | 7 | . | . | . | . | . | . | . | .
O=C1OC(c2ccccc2)(c2cc(Br)ccc2O)c2ccccc21 (stereo not drawn) | 8 | 63* | . | . | . | . | 28* | 46 | 6 | 21
O=C(CN1C(=O)/C(=C/c2ccccc2)SC1=S)NNC(=O)c1ccccc1O | 10 | -15 | -4 | 0 | -6 | 14 | . | . | . | .
Clc1ccc(NCc2ccsc2)cc1 | . | . | -4 | 10 | -17 | 5 | . | . | . | .
O=C(Nc1cc(=O)c2ccccc2o1)N1CCOCC1 | 17 | 64* | -24 | -22 | -25 | 22 | 17 | 26 | 7 | 5
CC(c1ccccc1)N1CC(C(=O)N2CCCC(C(N)=O)C2)CC1=O (stereo not drawn) | 0 | -12 | . | -11 | -12 | -1 | . | . | . | .
COc1ccc(S(=O)(=O)N(Cc2cccnc2)Cc2cc3ccccc3[nH]c2=O)cc1 | 11 | 51* | -2 | -27 | -25 | 9 | 15 | 25 | 6 | 4
O=C(Nc1nccs1)c1cc(-c2ccccc2)nc2ccccc12 | 12 | 66* | -3 | -21 | 6 | 22 | 28* | 54* | 6 | 2
O=C(NCCn1cc(SCc2ccccc2)c2ccccc21)c1c(F)cccc1F | 2 | 85* | -4 | 70* | 8 | 36 | 32* | 47 | 4 | -1
NC(=O)c1nsc(C(=O)N(c2ccccc2)C(C(=O)NCC2CCCO2)c2ccc(F)cc2)c1N (stereo not drawn) | 14 | 51* | -8 | -19 | -28 | 16 | 20 | 39 | 9 | 13
C=CCC[C@H](Cc1ccc(F)cc1)C(=O)OC[C@H](Cc1c[nH]c2ccccc12)NC(=O)[C@H](CC=C)CC(=O)NCCO | 25 | 73* | . | -8 | 18 | 4 | 26* | 44 | 6 | 7
